Assay results: ChEMBL document CHEMBL1146466, “Immunomodulatory constituents from an Ascomycete, Chaetomium seminudum” (J Nat Prod, 2004)
≈ marks a conversion by molar mass, not a printed value.

Key:
[1] = Immunosuppressive activity in BALB/c mouse splenic B lymphocytes assessed as inhibition of LPS-induced cell proliferation after 72 hrs by MTT assay; format: functional, cell-based
Outline: (§1)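 Splenocytes from three male BALB/c mice (7-11 weeks) at 8.0 × 10^6 cells/mL in FBS/RPMI, stimulated with LPS (B cells) or Con A (T cells) at 70% of the optimum dose from a dose-response curve. Samples were dissolved in 1.0% EtOH/medium and incubated 72 h at 37 °C in 5% CO2. MTT (5.0 mg/mL stock) was added for 4 h, formazan extracted into DMSO, and A570/630 read. Proliferation was expressed as % of no-sample control, in triplicate. IC50 came from a 7-concentration curve.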

[2] = Immunosuppressive activity in BALB/c mouse splenic T lymphocytes assessed as inhibition of Con A-induced cell proliferation after 72 hrs by MTT assay; format: functional, cell-based; outline: as §1

SMILES	IC50 [1] [ng/mL]	IC50 [2] [ng/mL]
Cn1cnc([N+](=O)[O-])c1Sc1ncnc2[nH]cnc12 [AZATHIOPRINE]	2700 (≈ 9740 nM)	2700 (≈ 9740 nM)
C=CC[C@@H]1/C=C(\C)C[C@H](C)C[C@H](OC)[C@H]2O[C@@](O)(C(=O)C(=O)N3CCCC[C@H]3C(=O)O[C@H](/C(C)=C/[C@@H]3CC[C@@H](O)[C@H](OC)C3)[C@H](C)[C@@H](O)CC1=O)[C@H](C)C[C@@H]2OC [TACROLIMUS ANHYDROUS]	1.6 (≈ 1.99 nM)	0.015 (≈ 0.0187 nM)
CS[C@]1(CO)NC(=O)[C@](Cc2c[nH]c3ccccc23)(SC)NC1=O [CHETOSEMINUDIN C]		> 50000
CN1C(=O)[C@]2(Cc3cn([C@]45C[C@@]67SS[C@@](CO)(C(=O)N6[C@H]4Nc4ccccc45)N(C)C7=O)c4ccccc34)SS[C@@]1(CO)C(=O)N2C [CHETOMIN]	90 (≈ 127 nM)	170 (≈ 239 nM)
CS[C@]1(Cc2c[nH]c3ccccc23)NC(=O)[C@](CO)(SC)N(C)C1=O [CHETOSEMINUDIN B]		24000 (≈ 63200 nM)
CN1C(=O)[C@]2(Cc3cn([C@]45C[C@@]67SSS[C@@](CO)(C(=O)N6[C@H]4Nc4ccccc45)N(C)C7=O)c4ccccc34)SS[C@@]1(CO)C(=O)N2C [CHETOSEMINUDIN A]	130 (≈ 175 nM)	180 (≈ 242 nM)
